{"data": "Published values pooled from the literature", "target": "Glucocorticoid receptor (NR3C1, Homo sapiens, UniProt P04150)", "Residues used in one study (P04150 1-777)": "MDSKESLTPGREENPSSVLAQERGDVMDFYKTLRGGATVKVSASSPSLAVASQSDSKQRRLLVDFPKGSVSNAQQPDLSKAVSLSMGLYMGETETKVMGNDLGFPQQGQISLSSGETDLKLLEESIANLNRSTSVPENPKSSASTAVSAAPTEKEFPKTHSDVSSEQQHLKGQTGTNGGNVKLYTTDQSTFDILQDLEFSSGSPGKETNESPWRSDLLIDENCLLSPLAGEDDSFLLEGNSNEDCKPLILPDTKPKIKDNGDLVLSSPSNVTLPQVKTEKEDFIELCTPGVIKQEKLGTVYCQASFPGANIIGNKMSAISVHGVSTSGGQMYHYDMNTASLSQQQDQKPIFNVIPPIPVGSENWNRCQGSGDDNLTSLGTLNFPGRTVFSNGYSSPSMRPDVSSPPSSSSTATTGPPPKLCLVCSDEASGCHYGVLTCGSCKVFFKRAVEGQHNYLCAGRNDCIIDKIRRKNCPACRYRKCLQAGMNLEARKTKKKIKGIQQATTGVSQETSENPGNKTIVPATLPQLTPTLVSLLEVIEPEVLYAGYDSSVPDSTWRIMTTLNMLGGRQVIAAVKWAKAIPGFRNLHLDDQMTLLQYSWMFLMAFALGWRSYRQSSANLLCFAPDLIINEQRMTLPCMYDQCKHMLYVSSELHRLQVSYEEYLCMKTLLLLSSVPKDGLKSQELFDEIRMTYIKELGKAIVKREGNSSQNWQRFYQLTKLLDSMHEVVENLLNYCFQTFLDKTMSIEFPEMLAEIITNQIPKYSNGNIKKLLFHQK", "note": "Lines come from different studies, so protocols differ."}
{"Compound": "CN(CCN1CCC(OC(=O)Nc2ccccc2-c2ccccc2)CC1)C(=O)c1ccc(CN2CCC(C(N)=O)CC2)cc1", "test": "ligand displacement, radioligand", "conditions": "1 µM", "quantity": "inhibition", "result": "-8%"}
{"Compound": "Clc1ccc2c(C3CCN(CCc4c[nH]c5ccccc45)CC3)c[nH]c2c1", "test": "ligand displacement, radioligand", "conditions": "10 µM", "quantity": "inhibition", "result": "7%"}
{"Compound": "CC(C)N1CCC[C@H]1CNC(=O)c1cn(C2CCCC2)c(=O)c2c1c1ccccc1n2C", "test": "ligand displacement, radioligand", "conditions": "10 µM", "quantity": "inhibition", "result": "1%"}
{"Compound": "COCc1c(-c2cc3cc(C)cc(OC)c3s2)c2c(N)ncnn2c1CN1CCNC(=O)C1", "test": "ligand displacement, radioligand", "conditions": "10 µM", "quantity": "inhibition", "result": "-1%"}
{"Compound": "C[C@H](C(=O)N[C@H]1COc2ccccc2[C@@H]1S(C)(=O)=O)c1ccc(F)cc1", "test": "cell-free assay", "conditions": "10 µM", "quantity": "inhibition", "result": "14%"}
{"Compound": "O=C(Nc1cccnn1)N1CCN([C@@H]2CCOc3cc(C(F)(F)F)ccc32)CC1", "test": "cell-free assay", "conditions": "20 µM", "quantity": "inhibition", "result": "4%"}
{"Compound": "c1ccc(C(NCCNC(c2ccccc2)c2ccccc2)c2ccccc2)cc1", "test": "cell-free assay", "conditions": "10 µM", "quantity": "inhibition", "result": "6%"}
{"Compound": "Nc1ncc(-c2nc(N3CCOCC3)nc(N3CCOCC3)n2)c(C(F)F)n1", "test": "cell-free assay, radioligand", "conditions": "10 µM", "quantity": "remaining signal", "result": "105%"}
